In ChEMBL document CHEMBL3860040, “Purine-Type Compounds Induce Microtubule Fragmentation and Lung Cancer Cell Death through Interaction with Katanin” (J Med Chem, 2016) one finds IC50 and Activity data, which are given here for 7 molecules.

The nature of assay [1]: Cytotoxicity against human NCI-H1975 cells harboring EGFR T790M mutant assessed as decrease in cell viability after 72 hrs by MTT assay. Type of assay: functional, cell-based. The note with it: NCI-H1975, 72 h. On the technique in general: Tetrazolium assays rely on reduction of a dye to a coloured formazan, in cell work by metabolically active cells.
The target of assay [2] is Katanin p60 ATPase-containing subunit A1 (Homo sapiens) (UniProt O75449). Briefly: Binding affinity to katanin p60 subunit in human NCI-H1975 cell lysate using biotin-labeled compound preincubated for 24 hrs followed by streptavidin-conjugated beads addition measured after 2 hrs by immunoblot analysis. It counts as cell-free. In outline: (§1)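 H1975 lysate incubated 24 h with biotinylated probe or with a purine-free linker as control. Bound proteins detected by immunoblot; three independent experiments.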
Chain of Katanin p60 ATPase-containing subunit A1 (Homo sapiens) (O75449 whole entry): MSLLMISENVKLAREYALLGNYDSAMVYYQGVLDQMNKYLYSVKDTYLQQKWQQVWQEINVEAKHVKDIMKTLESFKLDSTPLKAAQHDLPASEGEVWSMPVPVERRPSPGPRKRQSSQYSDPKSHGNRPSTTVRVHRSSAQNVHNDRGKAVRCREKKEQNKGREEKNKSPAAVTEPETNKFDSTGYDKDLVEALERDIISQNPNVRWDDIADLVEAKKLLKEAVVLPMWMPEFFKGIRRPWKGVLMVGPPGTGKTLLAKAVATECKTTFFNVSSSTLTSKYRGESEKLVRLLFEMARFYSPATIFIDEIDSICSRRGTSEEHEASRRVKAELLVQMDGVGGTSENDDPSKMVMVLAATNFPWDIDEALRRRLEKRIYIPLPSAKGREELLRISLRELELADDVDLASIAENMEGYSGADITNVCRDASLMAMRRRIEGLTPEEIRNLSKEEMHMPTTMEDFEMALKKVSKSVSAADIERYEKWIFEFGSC

In assay [3] the target is Katanin p80 WD40 repeat-containing subunit B1 (Homo sapiens) (UniProt Q9BVA0). Description: Binding affinity to katanin p80 subunit in human NCI-H1975 cell lysate using biotin-labeled compound preincubated for 24 hrs followed by streptavidin-conjugated beads addition measured after 2 hrs by immunoblot analysis. It counts as cell-free. In outline: as §1
Chain of Katanin p80 WD40 repeat-containing subunit B1 (Homo sapiens) (Q9BVA0 whole entry): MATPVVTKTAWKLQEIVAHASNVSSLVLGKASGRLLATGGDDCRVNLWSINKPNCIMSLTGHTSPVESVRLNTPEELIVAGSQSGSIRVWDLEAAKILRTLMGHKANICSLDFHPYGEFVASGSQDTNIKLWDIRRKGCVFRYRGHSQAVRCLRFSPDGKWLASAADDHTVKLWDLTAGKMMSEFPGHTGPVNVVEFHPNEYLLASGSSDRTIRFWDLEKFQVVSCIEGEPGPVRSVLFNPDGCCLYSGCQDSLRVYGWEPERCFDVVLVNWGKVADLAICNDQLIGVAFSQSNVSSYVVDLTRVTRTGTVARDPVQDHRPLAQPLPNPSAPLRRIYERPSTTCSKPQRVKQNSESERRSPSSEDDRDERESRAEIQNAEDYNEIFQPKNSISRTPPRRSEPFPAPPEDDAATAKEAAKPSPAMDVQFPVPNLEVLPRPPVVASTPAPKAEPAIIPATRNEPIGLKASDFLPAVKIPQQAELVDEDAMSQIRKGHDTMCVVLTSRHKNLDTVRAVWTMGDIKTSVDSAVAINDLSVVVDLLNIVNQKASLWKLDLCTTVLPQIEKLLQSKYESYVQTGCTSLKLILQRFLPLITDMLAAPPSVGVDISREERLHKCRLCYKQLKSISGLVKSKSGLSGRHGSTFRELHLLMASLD
In assay [4] the target is Katanin p60 ATPase-containing subunit A1 (Homo sapiens) (UniProt O75449). Description: Induction of katanin p60 subunit-mediated JNK signaling pathway activation in human NCI-H1975 cells assessed as increase in JNK phosphorylation at T183/Y185 and T221/Y223 residues at 300 nM after 9 hrs by phospho-kinase antibody array method. Type of assay: cell-based. In outline: (§2)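 H1975 cells seeded overnight, exposed to 300 nM for 9 h; DMSO-treated cells as controls. Lysates rocked 30 min at 4 °C and spun at 14,000×g for 30 min. Equal BCA-quantified protein applied to a human phospho-kinase antibody array; spot density measured by densitometry.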

For assay [5] the target is unchanged. Description: Induction of katanin p60 subunit-mediated JNK signaling pathway activation in human NCI-H1975 cells assessed as increase in c-Jun phosphorylation at S63 residues at 300 nM after 9 hrs by phospho-kinase antibody array method. It counts as cell-based. In outline:
as §2

Assay [6] has the same target. Briefly: Induction of katanin p60 subunit-mediated JNK signaling pathway activation assessed as increase in phosphorylation level at T183/Y185 residues in human NCI-H1975 cells at 300 nM after 6 to 12 hrs by immunoblot analysis. It counts as cell-based. In outline:
(§3)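 H1975 cells treated with 300 nM for 6 h and 12 h, lysed, and phospho-JNK and phospho-c-Jun detected by immunoblot with ECL. Three independent experiments.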
In general terms: In western blotting, separated proteins are transferred to a membrane and probed.

For assay [7] the target is unchanged. Briefly: Induction of katanin p60 subunit-mediated JNK signaling pathway activation assessed as increase in c-Jun phosphorylation level at S63 residues in human NCI-H1975 cells at 300 nM after 6 to 12 hrs by immunoblot analysis. It counts as cell-based. In outline:
as §3

Assay [8] has the same target. Briefly: Induction of katanin p60 subunit-mediated microtubule fragmentation in human NCI-H1975 cells at 300 nM after 12 hrs by DAPI staining based confocal laser microscopy. It counts as cell-based. In outline: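 H1975 cells treated 12 h, fixed in 3.7% cold paraformaldehyde and permeabilized with 0.1% Triton X-100. Stained with anti-α-tubulin at 37 °C for 1 h, then FITC secondary (1:100) at 37 °C for 1 h. Mounted with DAPI and imaged by confocal microscopy.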

The target is the same in assay [9]. Briefly: Induction of katanin p60 subunit-mediated microtubule fragmentation in human NCI-H1975 cells assessed as alpha-tubulin level in soluble form at 300 nM after 1 hr by immunoblot analysis (reference value: 37%). Type of assay: cell-based.
Assay [10] has the same target. Description: Induction of katanin p60 subunit-mediated microtubule fragmentation in human NCI-H1975 cells assessed as alpha-tubulin level in polymer form at 300 nM after 1 hr by immunoblot analysis (reference value: 63%). Type of assay: cell-based.
Assay [11] shares this target. Briefly: Induction of katanin p60 subunit-mediated microtubule fragmentation in human NCI-H1975 cells assessed as alpha-tubulin level in soluble form at 600 nM after 1 hr by immunoblot analysis (reference value: 37%). Type of assay: cell-based.
The target is the same in assay [12]. Briefly: Induction of katanin p60 subunit-mediated microtubule fragmentation in human NCI-H1975 cells assessed as alpha-tubulin level in polymer form at 600 nM after 1 hr by immunoblot analysis (reference value: 63%). Type of assay: cell-based.
Assay [13] has the same target. Briefly: Induction of katanin p60 subunit-mediated microtubule fragmentation in human NCI-H1975 cells assessed as alpha-tubulin level in soluble form at 300 nM after 12 hrs by gel filtration chromatography/immunoblot analysis. It counts as cell-based. In outline: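 H1975 cells treated with 300 nM or vehicle for 12 h; soluble extracts made in IP lysis buffer. Run on a Toyopearl HW-65F gel filtration column equilibrated in IP lysis buffer, collecting 0.5 mL fractions. Fractions separated by 10% SDS–PAGE and α-tubulin detected by immunoblot.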

SMILES strings stand for the structures. The source made the active and inactive calls. The rule behind the calls is not given here.

One may read the IC50 as the concentration at which inhibition is half-maximal. `CCCCOc1ccc(-c2nc(C(N)=O)c3[nH]c(=O)n(-c4ccccc4OC)c3n2)cc1`: in [1], the half-inhibitory concentration (IC50) turned out to be 4.66 µM.
As to `CCOc1ccc(-c2nc(C(N)=O)c3[nH]c(=O)n(-c4cccc(C(=O)O)c4)c3n2)cc1`, the IC50 in assay [1] came to 7.91 µM.
Consider `CCOc1ccc(-c2nc(C(N)=O)c3[nH]c(=O)n(-c4cccc(C(=O)NCCCCCNC(=O)CCCC[C@@H]5SC[C@@H]6NC(=O)N[C@@H]65)c4)c3n2)cc1`, for which, in assay [1], the IC50 was determined as 26.3 µM. Besides, the result in assay [2] and in assay [3] was Active.
Turning to `CCOc1ccc(-c2nc(C(N)=O)c3[nH]c(=O)n(-c4cccc(C(=O)NCCCCCNC(=O)OC(C)(C)C)c4)c3n2)cc1`, in assay [1], the IC50 was over 10 µM.
Take `COC(=O)c1cccc(-n2c(=O)[nH]c3c(C(N)=O)nc(-c4ccc(-c5ccccc5)cc4)nc32)c1`: the 50% inhibitory concentration (IC50) in assay [1] was over 20 µM.
The same measure, in the same setting: then `CCCCCCOc1ccc(-c2nc(C(N)=O)c3[nH]c(=O)n(-c4ccccc4OC)c3n2)cc1`, with over 5 µM.
Turning to `CCOc1ccc(-c2nc(C(N)=O)c3[nH]c(=O)n(-c4ccccc4OC)c3n2)cc1`, the result in [4], in assay [5], in [6], in assay [7], in assay [8] and in assay [13] was Active. Also, the Activity is 68% in assay [9], 32% in assay [10], 75% in [11] and 25% in assay [12].
